Measured values reported in ChEMBL document CHEMBL1156778, “Synthesis and structure-activity studies of biphenyl analogues of the tuberculosis drug (6S)-2-nitro-6-{[4-(trifluoromethoxy)benzyl]oxy}-6,7-dihydro-5H-imidazo[2,1-b][1,3]oxazine (PA-824)” (J Med Chem, 2010).
pIC50: −log10 of the molar value. Converted amounts (≈) assume the structure as drawn.

What was measured:
[1] = tested on: Vero; assay: Cytotoxicity against african green monkey Vero cells after 72 hrs by MTS assay; format: cell-based; settings: Chlorocebus sabaeus
Procedure, shortened: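 VERO cells (CCL-81), 72 h exposure, tetrazolium dye read-out.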

[2] = tested on: Mycobacterium tuberculosis; assay: Antitubercular activity against Mycobacterium tuberculosis H37Rv in aerobic condition after 7 days by microplate alamar blue assay; format: functional; settings: 168 h
Procedure, shortened: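 M. tuberculosis H37Rv, replicating culture; 8-day microplate assay with Alamar blue added on day 7 to read growth. […] Mean of at least two independent determinations ± SD.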

[3] = tested on: Mycobacterium tuberculosis; assay: Antitubercular activity against Mycobacterium tuberculosis H37Rv in anaerobic condition after 7 days by low oxygen recovery assay; format: functional; settings: 168 h

Row | Compound | pIC50 [1] | MIC [2] [µM] | MIC [3] [µM]
1 | Nc1cccc(-c2ccc(CO[C@@H]3COc4nc([N+](=O)[O-])cn4C3)cc2)c1 | < 3.90 | 0.12 (≈ 0.044 µg/mL) | 1.4 (≈ 0.513 µg/mL)
2 | O=[N+]([O-])c1cn2c(n1)OC[C@@H](OCc1ccc(-c3ccccc3F)cc1)C2 | < 3.90 | 0.19 (≈ 0.0702 µg/mL) | 0.67 (≈ 0.247 µg/mL)
3 | N#Cc1ccc(-c2cccc(CO[C@@H]3COc4nc([N+](=O)[O-])cn4C3)c2)cc1 | < 3.90 | 0.23 (≈ 0.0866 µg/mL) | 4.8 (≈ 1.81 µg/mL)
4 | COc1cc(-c2ccc(CO[C@@H]3COc4nc([N+](=O)[O-])cn4C3)cc2)ccc1F | < 3.90 | 0.045 (≈ 0.018 µg/mL) | 1.5 (≈ 0.599 µg/mL)
5 | O=[N+]([O-])c1cn2c(n1)OC[C@@H](OCc1ccc(-c3cc(F)c(F)c(F)c3)cc1)C2 | < 3.90 | 0.04 (≈ 0.0162 µg/mL) | 0.76 (≈ 0.308 µg/mL)
6 | CC(C)(C)OCc1ccc(-c2ccc(CO[C@@H]3COc4nc([N+](=O)[O-])cn4C3)cc2)cc1 | < 3.90 | 0.077 (≈ 0.0337 µg/mL) | 3.1 (≈ 1.36 µg/mL)
7 | O=[N+]([O-])c1cn2c(n1)OC[C@@H](OCc1ccc(-c3cccc(C(F)(F)F)c3)cc1)C2 | < 3.90 | 0.067 (≈ 0.0281 µg/mL) | 1.3 (≈ 0.545 µg/mL)
8 | CSc1ccccc1-c1ccc(CO[C@@H]2COc3nc([N+](=O)[O-])cn3C2)cc1 | < 3.90 | 0.087 (≈ 0.0346 µg/mL) | 1.4 (≈ 0.556 µg/mL)
9 | CC(C)c1cccc(-c2ccc(CO[C@@H]3COc4nc([N+](=O)[O-])cn4C3)cc2)c1 | < 3.90 | 0.14 (≈ 0.0551 µg/mL) | 4.2 (≈ 1.65 µg/mL)
10 | O=[N+]([O-])c1cn2c(n1)OC[C@@H](OCc1ccc(-c3cccc(O)c3)cc1)C2 | < 3.90 | 0.14 (≈ 0.0514 µg/mL) | 3.1 (≈ 1.14 µg/mL)
11 | O=[N+]([O-])c1cn2c(n1)OC[C@@H](OCc1ccc(-c3cccc(OC(F)(F)F)c3)cc1)C2 | < 3.90 | 0.077 (≈ 0.0335 µg/mL) | 1.4 (≈ 0.61 µg/mL)
12 | O=[N+]([O-])c1cn2c(n1)OC[C@@H](OCc1ccc(-c3cccc(F)c3)cc1)C2 | < 3.90 | 0.045 (≈ 0.0166 µg/mL) | 2.2 (≈ 0.813 µg/mL)
13 | O=[N+]([O-])c1cn2c(n1)OC[C@@H](OCc1ccc(-c3ccc(OC(F)(F)F)c([N+](=O)[O-])c3)cc1)C2 | < 3.90 | 0.045 (≈ 0.0216 µg/mL) | 1.6 (≈ 0.769 µg/mL)
14 | O=[N+]([O-])c1cn2c(n1)OC[C@@H](OCc1ccc(-c3ccccc3C(F)(F)F)cc1)C2 | < 3.90 | 0.077 (≈ 0.0323 µg/mL) | 1.6 (≈ 0.671 µg/mL)
15 | N#Cc1cccc(-c2ccc(CO[C@@H]3COc4nc([N+](=O)[O-])cn4C3)cc2)c1 | < 3.90 | 0.12 (≈ 0.0452 µg/mL) | 1.3 (≈ 0.489 µg/mL)
16 | CSc1cccc(-c2ccc(CO[C@@H]3COc4nc([N+](=O)[O-])cn4C3)cc2)c1 | < 3.90 | 0.077 (≈ 0.0306 µg/mL) | 0.95 (≈ 0.378 µg/mL)
17 | O=[N+]([O-])c1cn2c(n1)OC[C@@H](OCc1cccc(-c3ccccc3)c1)C2 | < 3.90 | 0.095 (≈ 0.0334 µg/mL) | 2.1 (≈ 0.738 µg/mL)
18 | O=[N+]([O-])c1cn2c(n1)OC[C@@H](OCc1ccc(-c3ccc(Cl)cc3)cc1)C2 | < 3.90 | 0.015 (≈ 0.00579 µg/mL) | 2.7 (≈ 1.04 µg/mL)
19 | O=[N+]([O-])c1cn2c(n1)OC[C@@H](OCc1cccc(-c3ccc4ccccc4c3)c1)C2 | < 3.90 | 0.12 (≈ 0.0482 µg/mL) | 3.2 (≈ 1.28 µg/mL)
20 | CC(C)c1ccc(-c2ccc(CO[C@@H]3COc4nc([N+](=O)[O-])cn4C3)cc2)cc1 | < 3.90 | 0.1 (≈ 0.0393 µg/mL) | > 32
21 | COc1cccc(Cl)c1-c1ccc(CO[C@@H]2COc3nc([N+](=O)[O-])cn3C2)cc1 | < 3.90 | 0.055 (≈ 0.0229 µg/mL) | 0.74 (≈ 0.308 µg/mL)
22 | O=[N+]([O-])c1cn2c(n1)OC[C@@H](OCc1cccc(-c3ccc(OC(F)F)cc3)c1)C2 | < 3.90 | 0.06 (≈ 0.025 µg/mL) | 2.8 (≈ 1.17 µg/mL)
23 | O=[N+]([O-])c1cn2c(n1)OC[C@@H](OCc1ccc(-c3ccc(C(F)(F)F)c(Cl)c3)cc1)C2 | < 3.90 | 0.06 (≈ 0.0272 µg/mL) | 0.97 (≈ 0.44 µg/mL)

Row | Compound | pIC50 [1] | MIC [2] [µM] | MIC [3] [µM]
24 | O=[N+]([O-])c1cn2c(n1)OC[C@@H](OCc1ccc(-c3ccccc3OC(F)(F)F)cc1)C2 | < 3.90 | 0.035 (≈ 0.0152 µg/mL) | 0.97 (≈ 0.422 µg/mL)
25 | COc1ccc(-c2ccc(CO[C@@H]3COc4nc([N+](=O)[O-])cn4C3)cc2)cc1 | < 3.90 | 0.065 (≈ 0.0248 µg/mL) | 6.8 (≈ 2.59 µg/mL)
26 | CC(C)Oc1ccc(-c2ccc(CO[C@@H]3COc4nc([N+](=O)[O-])cn4C3)cc2)cc1 | < 3.90 | 0.25 (≈ 0.102 µg/mL) | 3.8 (≈ 1.56 µg/mL)
27 | O=[N+]([O-])c1cn2c(n1)OC[C@@H](OCc1ccc(-c3ccc(Cl)c(O)c3)cc1)C2 | < 3.90 | 0.2 (≈ 0.0804 µg/mL) | 2.1 (≈ 0.844 µg/mL)
28 | O=[N+]([O-])c1cn2c(n1)OC[C@@H](OCc1ccc(-c3cccc(Cl)c3)cc1)C2 | < 3.90 | 0.06 (≈ 0.0231 µg/mL) | 1.6 (≈ 0.617 µg/mL)
29 | O=[N+]([O-])c1cn2c(n1)OC[C@@H](OCc1ccc(-c3ccccc3Oc3ccccc3)cc1)C2 | < 3.90 | 0.06 (≈ 0.0266 µg/mL) | 1.8 (≈ 0.798 µg/mL)
30 | O=[N+]([O-])c1cn2c(n1)OC[C@@H](OCc1ccc(-c3ccc4ccccc4c3)cc1)C2 | < 3.90 | 0.045 (≈ 0.0181 µg/mL) | 0.87 (≈ 0.349 µg/mL)
31 | O=Cc1cccc(-c2ccc(CO[C@@H]3COc4nc([N+](=O)[O-])cn4C3)cc2)c1 | < 3.90 | 0.14 (≈ 0.0531 µg/mL) | 0.57 (≈ 0.216 µg/mL)
32 | N#Cc1cccc(-c2cccc(CO[C@@H]3COc4nc([N+](=O)[O-])cn4C3)c2)c1 | < 3.90 | 0.17 (≈ 0.064 µg/mL) | 3.7 (≈ 1.39 µg/mL)
33 | O=[N+]([O-])c1cn2c(n1)OC[C@@H](OCc1ccc(-c3ccccc3)cc1)C2 | < 3.90 | 0.045 (≈ 0.0158 µg/mL) | 3.9 (≈ 1.37 µg/mL)
34 | O=[N+]([O-])c1cn2c(n1)OC[C@@H](OCc1cccc(-c3cccc(F)c3)c1)C2 | < 3.90 | 0.18 (≈ 0.0665 µg/mL) | 2.7 (≈ 0.997 µg/mL)
35 | O=Cc1ccccc1-c1ccc(CO[C@@H]2COc3nc([N+](=O)[O-])cn3C2)cc1 | < 3.90 | 0.08 (≈ 0.0303 µg/mL) | 0.78 (≈ 0.296 µg/mL)
36 | CSc1ccc(-c2ccc(CO[C@@H]3COc4nc([N+](=O)[O-])cn4C3)cc2)cc1 | < 3.90 | 0.075 (≈ 0.0298 µg/mL) | 0.95 (≈ 0.378 µg/mL)
37 | O=[N+]([O-])c1cn2c(n1)OC[C@@H](OCc1ccc(-c3ccccc3O)cc1)C2 | < 3.90 | 0.12 (≈ 0.0441 µg/mL) | 4.6 (≈ 1.69 µg/mL)
38 | O=[N+]([O-])c1cn2c(n1)OC[C@@H](OCc1ccc(-c3ccc(F)c(F)c3)cc1)C2 | < 3.90 | 0.03 (≈ 0.0116 µg/mL) | 1.2 (≈ 0.465 µg/mL)
39 | O=[N+]([O-])c1cn2c(n1)OC[C@@H](OCc1ccc(-c3cccc(OCCO)c3)cc1)C2 | < 3.90 | 0.46 (≈ 0.189 µg/mL) | 5.4 (≈ 2.22 µg/mL)
40 | COc1c(F)cc(-c2ccc(CO[C@@H]3COc4nc([N+](=O)[O-])cn4C3)cc2)cc1F | < 3.90 | 0.045 (≈ 0.0188 µg/mL) | 1.3 (≈ 0.543 µg/mL)
41 | CSc1ccc(-c2cccc(CO[C@@H]3COc4nc([N+](=O)[O-])cn4C3)c2)cc1 | < 3.90 | 0.095 (≈ 0.0378 µg/mL) | 0.93 (≈ 0.37 µg/mL)
42 | O=[N+]([O-])c1cn2c(n1)OC[C@@H](OCc1ccc(-c3ccc(-c4ccccc4)cc3)cc1)C2 | < 3.90 | 0.09 (≈ 0.0385 µg/mL) | > 32
43 | COc1ccccc1-c1ccc(CO[C@@H]2COc3nc([N+](=O)[O-])cn3C2)cc1 | < 3.90 | 0.065 (≈ 0.0248 µg/mL) | 1.4 (≈ 0.534 µg/mL)
44 | CC(C)(C)c1ccc(-c2ccc(CO[C@@H]3COc4nc([N+](=O)[O-])cn4C3)cc2)cc1 | < 3.90 | 0.095 (≈ 0.0387 µg/mL) | > 32
45 | O=[N+]([O-])c1cn2c(n1)OC[C@@H](OCc1cccc(-c3ccc(C(F)(F)F)cc3)c1)C2 | < 3.90 | 0.12 (≈ 0.0503 µg/mL) | 2.9 (≈ 1.22 µg/mL)
